Calls of active or inactive are those of the source. The calls are words filed in the database; no cut-off is given here.
Legend:
[1] = Immunosuppressive activity in BALB/c mouse T cells assessed as inhibition of ConA-induced T cell proliferation incubated 24 hrs post ConA-induction for 72 hrs by MTT assay; assay type: functional, cell-based
How it was run: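 BALB/C lymph node cells, 5 × 10⁵ per well, stimulated with ConA at […] for 24 h, then left untreated or given compounds for 72 h. MTT (4 mg/mL in PBS) added for the last 4 h; proliferation read by MTT and IC₅₀ reported with SD.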

[2] = Cytotoxicity against BALB/c mouse lymph node cells after 24 hrs by MTT assay; assay type: cell-based
How it was run: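 Fresh BALB/C mouse lymph node cells, 5 × 10⁵ per well, given compounds at […] for 24 h at 37 °C, 5% CO₂; untreated cells served as control. MTT (4 mg/mL in PBS) added for the final 4 h, formazan dissolved in DMSO, absorbance read at 570 nm; CC₅₀ reported with SD.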

T-cell [3] = assay: Selectivity index ratio of CC50 for BALB/c mouse lymph node cells to IC50 for BALB/c mouse ConA-induced T cell proliferation; assay type: functional
How it was run: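 Ratio of the lymph node cell CC₅₀ from the 24 h MTT cytotoxicity assay to the IC₅₀ against ConA-stimulated proliferation from the 72 h MTT assay.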

Mus musculus [4] = organism: Mus musculus; assay: Inhibition of PI3K-mediated AKT inhibition in BALB/c mouse lymph node cells assessed as reduction in ConA-induced IL6 production at 5 uM incubated for 2 hrs prior to ConA-indution measured after 22 hrs by ELISA
How it was run: (§1)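 Mouse lymph node cells kept in DMEM with 10% FBS, penicillin and streptomycin at 37 °C, 5% CO₂. Pre-treated with compound at […] or vehicle for 2 h, then with ConA at […] for 22 h. Media centrifuged, and IL-1, IL-6 and IL-10 quantified by mouse ELISA kits.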

[5] = target: Phosphatidylinositol 4,5-bisphosphate 3-kinase catalytic subunit gamma isoform (Homo sapiens, UniProt P48736); assay: Inhibition of PI3Kgamma after 4 hrs
Mus musculus [6] = organism: Mus musculus; assay: Inhibition of PI3K-mediated AKT inhibition in BALB/c mouse lymph node cells assessed as reduction in ConA-induced IL10 production at 5 uM incubated for 2 hrs prior to ConA-indution measured after 22 hrs by ELISA; how it was run: as §1
Mus musculus [7] = organism: Mus musculus; assay: Inhibition of PI3K-mediated AKT inhibition in BALB/c mouse lymph node cells assessed as reduction in ConA-induced IL1 production at 5 uM incubated for 2 hrs prior to ConA-indution measured after 22 hrs by ELISA; how it was run: as §1
T-cell [8] = assay: Induction of apoptosis in BALB/c mouse ConA-activated T cells incubated 24 hrs-post ConA-activation for 24 hrs by AnnexinV-FITC based flow cytometry; assay type: functional
How it was run: (§2)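 Lymph node cells, 3 × 10⁶ per well, stimulated with ConA at […] for 24 h, then exposed to compound at 0.25, 2.5 or 25 µM for 24 h. Cells harvested, stained with Annexin V-FITC and propidium iodide, and apoptotic fraction measured by flow cytometry.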

T-cell [9] = assay: Induction of apoptosis in BALB/c mouse ConA-activated T cells assessed as early apoptotic cells at 0.25 uM incubated 24 hrs-post ConA-activation for 24 hrs by AnnexinV-FITC based flow cytometry relative to vehicle treated control; assay type: functional; how it was run: as §2
T-cell [10] = assay: Induction of apoptosis in BALB/c mouse ConA-activated T cells assessed as early apoptotic cells at 2.5 uM incubated 24 hrs-post ConA-activation for 24 hrs by AnnexinV-FITC based flow cytometry relative to vehicle treated control; assay type: functional; how it was run: as §2
T-cell [11] = assay: Induction of apoptosis in BALB/c mouse ConA-activated T cells assessed as early apoptotic cells at 25 uM incubated 24 hrs-post ConA-activation for 24 hrs by AnnexinV-FITC based flow cytometry relative to vehicle treated control; assay type: functional; how it was run: as §2

Chain of Phosphatidylinositol 4,5-bisphosphate 3-kinase catalytic subunit gamma isoform (P48736 whole entry, canonical isoform): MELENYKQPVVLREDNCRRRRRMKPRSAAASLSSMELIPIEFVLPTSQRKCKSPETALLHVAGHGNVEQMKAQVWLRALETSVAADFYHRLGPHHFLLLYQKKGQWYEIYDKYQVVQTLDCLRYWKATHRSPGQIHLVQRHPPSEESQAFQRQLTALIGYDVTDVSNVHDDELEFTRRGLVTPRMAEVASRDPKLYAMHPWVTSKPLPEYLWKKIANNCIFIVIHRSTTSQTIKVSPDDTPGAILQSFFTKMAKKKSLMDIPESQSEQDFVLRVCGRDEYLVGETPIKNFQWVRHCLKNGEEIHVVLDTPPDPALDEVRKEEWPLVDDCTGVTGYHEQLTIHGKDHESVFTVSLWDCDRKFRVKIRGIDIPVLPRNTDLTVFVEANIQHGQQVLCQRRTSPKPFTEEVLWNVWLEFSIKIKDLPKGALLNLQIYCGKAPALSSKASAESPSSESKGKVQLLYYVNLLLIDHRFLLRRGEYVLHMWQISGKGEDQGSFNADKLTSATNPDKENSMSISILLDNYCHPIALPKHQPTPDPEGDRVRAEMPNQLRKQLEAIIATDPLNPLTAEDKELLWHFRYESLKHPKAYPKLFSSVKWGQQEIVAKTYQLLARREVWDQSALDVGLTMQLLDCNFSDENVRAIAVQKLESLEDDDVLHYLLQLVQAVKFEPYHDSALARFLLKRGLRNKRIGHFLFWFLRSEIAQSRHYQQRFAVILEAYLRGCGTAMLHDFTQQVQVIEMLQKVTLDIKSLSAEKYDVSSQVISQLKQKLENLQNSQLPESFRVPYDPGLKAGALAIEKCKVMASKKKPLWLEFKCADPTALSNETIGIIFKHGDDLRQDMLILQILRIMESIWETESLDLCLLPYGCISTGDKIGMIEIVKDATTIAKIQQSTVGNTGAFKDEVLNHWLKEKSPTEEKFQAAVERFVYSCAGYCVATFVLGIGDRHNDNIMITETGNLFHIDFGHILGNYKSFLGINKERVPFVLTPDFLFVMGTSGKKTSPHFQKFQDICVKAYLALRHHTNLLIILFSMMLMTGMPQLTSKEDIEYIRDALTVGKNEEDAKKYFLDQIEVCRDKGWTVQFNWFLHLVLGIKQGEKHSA

Row | Compound | IC50 [1] | CC50 at 24 h [2] | Ratio CC50/IC50 (T-cell [3]) | other results
1 | COc1cc(-c2nnc(SCc3cccc(Br)c3)o2)ccc1O | 48.1 µM | 382 µM | 7.95 | 
2 | COc1cc(-c2nnc(SCc3ccc(F)cc3)o2)ccc1O | 8.19 µM | 685 µM | 83.62 | 
3 | COc1cc(-c2nnc(SCc3cc(F)cc(F)c3)o2)ccc1OCc1cc(F)cc(F)c1 | 14.4 µM | 266 µM | 18.49 | 
4 | COc1cc(-c2nnc(SCc3ccccc3F)o2)ccc1OCc1ccccc1F | 4.76 µM | 171 µM | 35.89 | inhibition (Mus musculus [4]): Active; IC50 [5]: 5.12 µM; inhibition (Mus musculus [6]): Active; inhibition (Mus musculus [7]): Active
5 | COc1cc(-c2nnc(SCc3ccccc3C)o2)ccc1O | 8.42 µM | 592 µM | 70.36 | IC50 [5]: 6.48 µM
6 | COc1cc(-c2nnc(SCc3ccc(Br)cc3)o2)ccc1OCc1ccc(Br)cc1 | 17.3 µM | 225 µM | 12.99 | 
7 | COc1cc(-c2nnc(SCc3cccc([N+](=O)[O-])c3)o2)ccc1OCc1cccc([N+](=O)[O-])c1 | 12.2 µM | 168 µM | 13.75 | 
8 | COc1cc(-c2nnc(SCc3ccc(Cl)cc3)o2)ccc1O | 11.1 µM | 480 µM | 43.35 | 
9 | COc1cc(-c2nnc(SCc3cccc(Cl)c3)o2)ccc1OCc1cccc(Cl)c1 | 15.8 µM | 178 µM | 11.23 | 
10 | COc1cc(-c2nnc(SCc3ccc(Br)cc3)o2)ccc1O | 8.83 µM | 455 µM | 51.58 | 
11 | COc1cc(-c2nnc(SCc3ccc(C)cc3)o2)ccc1OCc1ccc(C)cc1 | 9.06 µM | 275 µM | 30.38 | 
12 | COc1cc(-c2nnc(SCc3c(F)cccc3F)o2)ccc1O | 10.1 µM | 575 µM | 57.1 | 
13 | COc1cccc(CSc2nnc(-c3ccc(O)c(OC)c3)o2)c1 | 7.41 µM | 389 µM | 52.55 | IC50 [5]: 2.87 µM
14 | COc1cc(-c2nnc(SCc3cccc(Br)c3)o2)ccc1OCc1cccc(Br)c1 | 9.12 µM | 161 µM | 17.66 | 
15 | C/C=C/C[C@@H](C)[C@@H](O)[C@H]1C(=O)N[C@@H](CC)C(=O)N(C)CC(=O)N(C)[C@@H](CC(C)C)C(=O)N[C@@H](C(C)C)C(=O)N(C)[C@@H](CC(C)C)C(=O)N[C@@H](C)C(=O)N[C@H](C)C(=O)N(C)[C@@H](CC(C)C)C(=O)N(C)[C@@H](CC(C)C)C(=O)N(C)[C@@H](C(C)C)C(=O)N1C [CYCLOSPORINE] |  |  | 82.19 | 
16 | COc1cc(-c2nnc(SCc3ccc(F)cc3F)o2)ccc1OCc1ccc(F)cc1F | 12.9 µM | 182 µM | 14.1 | 
17 | COc1cc(-c2nnc(SCc3ccc(C)cc3)o2)ccc1O | 6.21 µM | 549 µM | 88.5 | IC50 [5]: 7.41 µM
18 | COc1cc(-c2nnc(SCc3ccccc3Br)o2)ccc1OCc1ccccc1Br | 8.71 µM | 151 µM | 17.33 | 

Row | Compound | IC50 [1] | CC50 at 24 h [2] | Ratio CC50/IC50 (T-cell [3]) | other results
19 | COc1cc(-c2nnc(SCc3ccccc3Br)o2)ccc1O | 17.8 µM | 363 µM | 20.42 | 
20 | COc1cc(-c2nnc(SCc3ccc(Cl)cc3)o2)ccc1OCc1ccc(Cl)cc1 | 17.2 µM | 136 µM | 5 | 
21 | COc1cc(-c2nnc(SCc3ccc([N+](=O)[O-])cc3)o2)ccc1OCc1ccc([N+](=O)[O-])cc1 | 7.6 µM | 156 µM | 20.48 | 
22 | COc1cccc(COc2ccc(-c3nnc(SCc4cccc(OC)c4)o3)cc2OC)c1 | 10.1 µM | 242 µM | 24.04 | 
23 | COc1cc(-c2nnc(SCc3ccc(F)cc3)o2)ccc1OCc1ccc(F)cc1 | 12.9 µM | 153 µM | 11.89 | 
24 | COc1cc(-c2nnc(SCc3ccccc3)o2)ccc1O | 1.25 µM | 211 µM | 168.83 | inhibition (Mus musculus [4]): Active; Activity (T-cell [8]): Dose-dependent effect; IC50 [5]: 1.34 µM; Activity (T-cell [9]): 2.43%; Activity (T-cell [10]): 4.34%; inhibition (Mus musculus [6]): Active; Activity (T-cell [11]): 4.98%; inhibition (Mus musculus [7]): Active
25 | COc1cc(-c2nnc(SCc3ccccc3[N+](=O)[O-])o2)ccc1O | 9.6 µM | 331 µM | 34.45 | 
26 | COc1cc(-c2nnc(SCc3ccccc3F)o2)ccc1O | 5.79 µM | 474 µM | 81.82 | 
27 | COc1cc(-c2nnc(SCc3ccccc3)o2)ccc1OCc1ccccc1 | 13.3 µM | 197 µM | 14.79 | 
28 | COc1cc(-c2nnc(SCc3ccccc3Cl)o2)ccc1OCc1ccccc1Cl | 10.6 µM | 144 µM | 8.67 | 
29 | COc1cc(-c2nnc(SCc3ccc(F)cc3F)o2)ccc1O | 9.69 µM | 520 µM | 53.67 | 
30 | COc1cc(-c2nnc(SCc3ccccc3Cl)o2)ccc1O | 8.43 µM | 564 µM | 66.94 | 
31 | COc1cc(-c2nnc(SCc3ccc([N+](=O)[O-])cc3)o2)ccc1O | 14.2 µM | 688 µM | 48.6 | 
32 | COc1cc(-c2nnc(SCc3cccc(Cl)c3)o2)ccc1O | 8.29 µM | 470 µM | 56.74 | 
33 | COc1cc(-c2nnc(SCc3ccccc3C)o2)ccc1OCc1ccccc1C | 18.9 µM | 195 µM | 15.19 | 
34 | COc1cc(-c2nnc(SCc3cccc([N+](=O)[O-])c3)o2)ccc1O | 16 µM | 392 µM | 24.59 | 
35 | COc1cc(-c2nnc(SCc3c(F)cccc3F)o2)ccc1OCc1c(F)cccc1F | 5.22 µM | 179 µM | 34.21 | IC50 [5]: 5.74 µM
